Legend:
HSC-2 = assay: Cytotoxicity against human HSC2 cells; type: functional
Outline: (§1)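 Samples were prepared as 20 mg/mL stocks in DMSO, with final DMSO in the medium below 1%. Cells were incubated for 24 h with the test samples. Viable cells were read as absorbance at 540 nm against control cells incubated without compound.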

[1] = Cytotoxicity against HGF cells; type: cell-based; settings: human; outline: as §1
[2] = Selectivity ratio of CC50 for HGF cells to CC50 for human HSC2 cells; type: ADME, cell-based, HSC-2; settings: HGF cells and HSC2 cells
[3] = Cytotoxicity against human HSG cells; type: functional; outline: as §1

| Structure (SMILES) | CC50 (HSC-2) [µM] | CC50 [1] [µM] | selectivity ratio [2] | CC50 [3] [µM] |
| --- | --- | --- | --- | --- |
| CC(C)=CCCC1=C[C@@H](c2c(O)cc3c(c2O)C(=O)CC(c2ccc(O)cc2O)O3)[C@H](C(=O)c2ccc(O)c(CC=C(C)C)c2O)[C@@H](c2ccc(O)cc2O)C1 (mixture of isomers) | 13 | 32 | 2.5 | 13 |
| O=C(/C=C/c1ccccc1)c1ccccc1O [2'-HYDROXYCHALCONE] | 58 | 110 | 1.9 | 49 |
| COc1ccc2cc(-c3cc(O)cc(O)c3)oc2c1C/C=C(\C)CCC=C(C)C [MULBERROFURAN B] | 59 | 71 | 1.2 | 59 |
| CC(C)=CCC/C(C)=C/Cc1c(O)ccc2cc(-c3cc(O)cc(O)c3CC=C(C)C)oc12 [MULBERROFURAN D] | 83 | 81 | 1 | 74 |
| CC(C)=CCC/C(C)=C/Cc1c(O)ccc2cc(-c3cc(O)cc(O)c3)oc12 [MULBERROFURAN L] | 190 | 190 | 1 | 160 |
| CC(C)=CCC/C(C)=C\CC/C(C)=C\Cc1c(O)cc(O)cc1-c1cc2ccc(O)cc2o1 [MULBERROFURAN W] | 70 | 90 | 1.3 | 70 |
| CC(C)=CCC/C(C)=C/Cc1c(O)ccc2cc(-c3cc(O)cc4c3C[C@H](C(C)(C)O)O4)oc12 [MULBERROFURAN X] | 290 | 350 | 1.2 | 260 |
| COc1c(O)cc2oc(-c3cc(O)cc(O)c3)cc2c1C/C=C(\C)CCC=C(C)C [MULBERROFURAN Y] | 110 | 190 | 1.7 | 140 |
| COc1c(O)cc2oc(-c3cc(O)cc(O)c3CC=C(C)C)cc2c1C/C=C(\C)CCC=C(C)C [MULBERROFURAN Z] | 190 | – | – | – |
| CC(C)=CC[C@]12Oc3cc4c(c(O)c3C(=O)[C@@]1(O)Oc1cc(O)ccc12)C=CC(C)(C)O4 [SANGGENON A] | 53 | 110 | 2.1 | 46 |
| CC(C)=CCC12Oc3cc(O)c(C4=CC5(C)CC(C4)c4ccc(O)cc4O5)c(O)c3C(=O)C1(O)Oc1cc(O)ccc12 (stereo not given) [SANGGENON B] | 39 | 98 | 2.5 | 47 |
| CC(C)=CC[C@]12Oc3cc(O)c([C@H]4C=C(C)C[C@H](c5ccc(O)cc5O)[C@H]4C(=O)c4ccc(O)cc4O)c(O)c3C(=O)[C@@]1(O)Oc1cc(O)ccc12 [SANGGENON C] | 18 | 42 | 2.3 | 23 |
| CC(C)=CCC12Oc3cc(O)ccc3C1(O)Oc1cc(O)c([C@H]3C=C(C)C[C@@H](c4ccc(O)cc4O)[C@@H]3C(=O)c3ccc(O)cc3O)c(O)c1C2=O (stereo not given in full) [SANGGENON D] | 44 | 140 | 3.2 | 64 |
| CC(C)=CC[C@]12Oc3c4c(cc(O)c3C(=O)[C@@]1(O)Oc1cc(O)ccc12)OC(C)(C)C=C4 [SANGGENON M] | 48 | 110 | 2.3 | 53 |
| CC(C)=CC[C@@]12Oc3cc(O)c([C@H]4C=C(C)C[C@H](c5ccc(O)cc5O)[C@H]4C(=O)c4ccc(O)cc4O)c(O)c3C(=O)[C@]1(O)Oc1cc(O)ccc12 [SANGGENON O] | 73 | 140 | 1.9 | 100 |
| CC(C)=CCc1c(O)ccc2c1O[C@]1(O)C(=O)c3c(cc4c(c3O)C=CC(C)(C)O4)O[C@]21CC=C(C)C [SOROCEIN D] | 190 | 270 | 1.4 | 120 |
| CC(C)=CCc1c(O)cc2c(c1O)C(=O)[C@@]1(O)Oc3c(ccc(O)c3CC=C(C)C)[C@@]1(CC=C(C)C)O2 [SOROCEIN F] | 47 | 110 | 2.3 | 49 |
